What is called inhibition is the drop in the measured response relative to a control, in per cent. Broadly, the MIC is the smallest concentration in the dilution series that meets the test's criterion for growth inhibition. High values mean a need for much substance, low ones inhibition by little substance.

Holding throughout (format): functional
The test system of assay [1] is Escherichia coli. Description: Antibacterial activity against Escherichia coli assessed as zone of inhibition at 100 ug/ml after 24 hrs by disc diffusion method. The note with it: read-out: DIZ. A digest of the protocol: (§1)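 Agar disc diffusion on nutrient agar plates pre-inoculated separately with each bacterium. Sterile 6 mm paper discs were moistened with compound solution in DMSO at 100 or 200 per disc and placed on the plates. Plates were incubated at 37 °C, and growth-inhibition zone diameter was measured after 24 h. Chloramphenicol served as the reference drug.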
Background: Agar diffusion results depend on both activity and mobility in agar.

The test system of assay [2] is Klebsiella pneumoniae. Description: Antibacterial activity against Klebsiella pneumoniae assessed as zone of inhibition at 100 ug/ml after 24 hrs by disc diffusion method. Particulars: read-out: DIZ. The method, boiled down:
as §1

For assay [3], the system named is Curvularia lunata. Description: Antifungal activity against Curvularia lunata assessed as zone of inhibition at 100 ug/ml after 48 hrs by disc diffusion method. Particulars: read-out: DIZ. The method, boiled down: (§2)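 Fungi were grown on potato dextrose agar at 25 °C for 3 days, and spore suspensions were adjusted to 10⁶ spores/ml. In the disc diffusion test, inoculated plates received 6 mm paper discs moistened with compound in DMSO at 100 or 200 per disc. Plates were incubated at 37 °C, and inhibition zone diameter was read at 48 h. Ketoconazole was the standard.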

For assay [4], the system named is Staphylococcus aureus. Nature of the assay: Antibacterial activity against Staphylococcus aureus assessed as zone of inhibition at 200 ug/ml after 24 hrs by disc diffusion method. The note with it: read-out: DIZ. A digest of the protocol:
as §1

The test system of assay [5] is Bacillus subtilis. Description: Antibacterial activity against Bacillus subtilis assessed as zone of inhibition at 100 ug/ml after 24 hrs by disc diffusion method. The note with it: read-out: DIZ. A digest of the protocol:
as §1

Assay [6] has as its system Radical scavenging activity. Nature of the assay: Antioxidant activity against DPPH free radical scavenging activity at 100 uM after 20 mins by spectrophotometric analysis at pH 7.5. The method, boiled down: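 DPPH assay: compound solutions at 100 were added to DPPH at 100 in dioxane/methanol and held at ambient temperature for 20 min. Absorbance was read at 517 nm, and the test–control difference was expressed as percent DPPH radical scavenging.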
A general note: Loss of DPPH colour is used to gauge radical scavenging.

The subject of assay [7] is Fusarium solani. Description: Antifungal activity against Fusarium solani assessed as zone of inhibition at 200 ug/ml after 48 hrs by disc diffusion method. Particulars: read-out: DIZ. A digest of the protocol: as §2
A short description of assay [8]: Antioxidant activity against nitric oxide scavenging activity at 100 uM after 120 mins by spectrophotometric analysis at pH 7.4. A digest of the protocol: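 Nitric oxide scavenging: test compounds at 100 in dioxane/methanol were incubated at 25 °C for 120 min, with a solvent-only control. At intervals, 0.5 ml samples were mixed with an equal volume of Griess reagent (1% sulfanilamide, 0.1% N-naphthylethylenediamine dihydrochloride, 2% o-phosphoric acid). Absorbance of the azo chromophore was then measured.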

Assay [9] deals with Escherichia coli. Description: Antibacterial activity against Escherichia coli assessed as zone of inhibition at 200 ug/ml after 24 hrs by disc diffusion method. Particulars: read-out: DIZ. The method, boiled down:
as §1

In assay [10] the test system is Aspergillus niger. Nature of the assay: Antifungal activity against Aspergillus niger assessed as zone of inhibition at 100 ug/ml after 48 hrs by disc diffusion method. Particulars: read-out: DIZ. The method, boiled down: as §2
Assay [11] relates to Fusarium solani. Nature of the assay: Antifungal activity against Fusarium solani assessed as zone of inhibition at 100 ug/ml after 48 hrs by disc diffusion method. The note with it: read-out: DIZ. A digest of the protocol:
as §2

Assay [12] relates to Klebsiella pneumoniae. Nature of the assay: Antibacterial activity against Klebsiella pneumoniae assessed as zone of inhibition at 200 ug/ml after 24 hrs by disc diffusion method. Particulars: read-out: DIZ. A digest of the protocol:
as §1

The subject of assay [13] is Aspergillus niger. Nature of the assay: Antifungal activity against Aspergillus niger assessed as zone of inhibition at 200 ug/ml after 48 hrs by disc diffusion method. The note with it: read-out: DIZ. A digest of the protocol:
as §2

In assay [14] the test system is Bacillus subtilis. Nature of the assay: Antibacterial activity against Bacillus subtilis assessed as zone of inhibition at 200 ug/ml after 24 hrs by disc diffusion method. The note with it: read-out: DIZ. The method, boiled down:
as §1

Assay [15] relates to Curvularia lunata. Nature of the assay: Antifungal activity against Curvularia lunata assessed as zone of inhibition at 200 ug/ml after 48 hrs by disc diffusion method. The note with it: read-out: DIZ. The method, boiled down:
as §2

For assay [16], the system named is Staphylococcus aureus. Nature of the assay: Antibacterial activity against Staphylococcus aureus assessed as zone of inhibition at 100 ug/ml after 24 hrs by disc diffusion method. The note with it: read-out: DIZ. The method, boiled down: as §1
Assay [17] concerns Fusarium solani. Description: Antifungal activity against Fusarium solani after 48 hrs by microdilution method. The method, boiled down: (§3)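 MIC by microdilution susceptibility testing in tubes. Incubation was at 36 °C for 24 h (bacteria) or 48 h (fungi). MIC was recorded as the lowest compound concentration giving no turbidity, i.e. no visible growth. Chloramphenicol was the antibacterial reference and ketoconazole the antifungal standard.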
A general note: Dilution methods test growth across graded concentrations, often in twofold steps.

For assay [18], the system named is Curvularia lunata. Description: Antifungal activity against Curvularia lunata after 48 hrs by microdilution method. A digest of the protocol: as §3
For assay [19], the system named is Aspergillus niger. Nature of the assay: Antifungal activity against Aspergillus niger after 48 hrs by microdilution method. The method, boiled down:
as §3

Assay [20] relates to Klebsiella pneumoniae. Description: Antibacterial activity against Klebsiella pneumoniae after 24 hrs by microdilution method. A digest of the protocol:
as §3

Assay [21] relates to Escherichia coli. Nature of the assay: Antibacterial activity against Escherichia coli after 24 hrs by microdilution method. The method, boiled down: as §3
In assay [22] the test system is Bacillus subtilis. Description: Antibacterial activity against Bacillus subtilis after 24 hrs by microdilution method. A digest of the protocol: as §3
Assay [23] relates to Staphylococcus aureus. Description: Antibacterial activity against Staphylococcus aureus after 24 hrs by microdilution method. The method, boiled down: as §3

Each structure is given as a SMILES string. ≈ marks a conversion by molar mass, not a printed value.

Regarding `N#CC(C#N)=C(SCc1nnc(-c2ccccc2)o1)SCc1nnc(-c2ccccc2)o1`, the zone of inhibition at 100 µg/mL in assay [1] came to 8 mm; in assay [2], 9 mm; in assay [3] it was 15 mm; in assay [5], 12 mm; in assay [10], 12 mm; in assay [11] it was 18 mm. For the same compound, the zone of inhibition at 100 µg/mL in assay [16] came to 12 mm. Moreover, the zone of inhibition at 200 µg/mL was found to be 14 mm in [4]; 21 mm in assay [7]; 10 mm in [9]; 12 mm in [12]; 14 mm in [13]; 16 mm in [14]. Besides, in assay [15], the zone of inhibition at 200 µg/mL is 17 mm. Also, the inhibition in assay [6] was found to be 63.5%; in assay [8], 65.4%.

For the compound `CC(=O)N1CCN(c2ccc(OCC3COC(Cn4ccnc4)(c4ccc(Cl)cc4Cl)O3)cc2)CC1` (configuration not stated) [KETOCONAZOLE], the zone of inhibition at 100 µg/mL came to 41 mm in assay [3], 36 mm in assay [10] and 38 mm in assay [11]. The zone of inhibition at 200 µg/mL in [7] was found to be 42 mm; in assay [13], 39 mm; in assay [15] it was 44 mm. Besides, the MIC in [17] worked out at 12.5 µg/mL (≈ 23.5 µM); in [18], 6.25 µg/mL (≈ 11.8 µM); in assay [19] it was 6.25 µg/mL (≈ 11.8 µM).

With `N#CC(C#N)=C(SCc1nnc(-c2ccccc2)s1)SCc1nnc(-c2ccccc2)s1`, the zone of inhibition at 100 µg/mL in assay [1] came out at 21 mm; in [2], 23 mm; in [3], 26 mm; in assay [5], 23 mm; in [10], 21 mm; in [11], 25 mm. Further, the zone of inhibition at 100 µg/mL in assay [16] was found to be 24 mm. Besides, the zone of inhibition at 200 µg/mL in [4] came out at 26 mm; in assay [7], 28 mm; in assay [9], 24 mm; in assay [12] it was 24 mm; in assay [13], 24 mm; in assay [14], 27 mm. Also, in [15], the zone of inhibition at 200 µg/mL amounted to 28 mm. The MIC in [20] was found to be 200 µg/mL (≈ 408 µM); in assay [17], 100 µg/mL (≈ 204 µM); in assay [18] it was 100 µg/mL (≈ 204 µM); in [21] it was 200 µg/mL (≈ 408 µM); in [19], 100 µg/mL (≈ 204 µM); in assay [22] it was 100 µg/mL (≈ 204 µM). The compound further showed an MIC in [23] of 200 µg/mL (≈ 408 µM). The inhibition in assay [6] came to 26.3%; in assay [8], 25.8%.

As to `O=C1O[C@H]([C@@H](O)CO)C(O)=C1O`, the values for the inhibition in assay [6] and in [8] were 95.3% and 94.9%, respectively.

Regarding `O=C(N[C@H](CO)[C@H](O)c1ccc([N+](=O)[O-])cc1)C(Cl)Cl` [CHLORAMPHENICOL], the zone of inhibition at 100 µg/mL in assay [1] was determined as 40 mm; in [2], 42 mm; in [5], 38 mm; in assay [16], 35 mm. Besides, the zone of inhibition at 200 µg/mL in assay [4] was 39 mm; in [9] it was 44 mm; in assay [12], 45 mm; in assay [14] it was 41 mm. The MIC in assay [20] came to 12.5 µg/mL (≈ 38.7 µM); in [21] it was 6.25 µg/mL (≈ 19.3 µM); in assay [22], 6.25 µg/mL (≈ 19.3 µM); in assay [23], 6.25 µg/mL (≈ 19.3 µM).
